Active and inactive are the calls of the source. The rule behind the calls is not given here.
What was measured:
Mus musculus [1] = experiment: Toxicity in mouse assessed as change in appearance at 12.5 to 50 mg/kg, po bid in 20% HP-beta-CD; type: organism-based; set-up: dose 12.5-50 mg/kg, route oral; settings: in vivo
How it was run: (§1)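 Mice in the four-day oral treatment study were given compound bid by gavage in 20% HPβCD or 20% Kolliphor. They were watched for weight loss, mobility problems and changes in appearance throughout dosing.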

Liver microsome [2] = experiment: Half life in human liver microsomes; type: ADME
[3] = Tmax in mouse at 50 mg/kg, po in 20% HP-beta-CD; type: ADME, organism-based; set-up: dose 50 mg/kg, route oral; settings: in vivo
How it was run: (§2)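 Female Swiss Webster mice, 8 weeks old, given one oral gavage dose of 50 mg/kg as a 10 mg/mL preparation in the named vehicle (20% HPβCD suspension or 20% Kolliphor). Plasma sampled at about 0.25, 0.5, 1, 2, 4, 6, 8, 12 and 24 h, n = 3 per time point. Protein precipitated with 5 volumes acetonitrile, filtered, then LC-MS/MS. Values are averages of three mice.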

[4] = Drug uptake in mouse skeletal muscle at 50 mg/kg, po in 20% Kolliphor measured at 8 hrs post dose; type: ADME, organism-based, Muscle tissue; set-up: dose 50 mg/kg, route oral; settings: in vivo
How it was run: (§3)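 Female Swiss Webster mice, 8 weeks old, given a single 50 mg/kg oral gavage dose in 20% HPβCD or 20% Kolliphor. Tissues taken from three mice at 2 and 8 h post dose. Homogenized by probe sonication in PBS (1:4 w/v), protein precipitated with acetonitrile, and compound measured by LC-MS/MS in μM.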

Trypanosoma cruzi [5] = experiment: Antitrypanosomal activity against Trypanosoma cruzi amastigotes infected in mouse C2C12 cells after 72 hrs by DAPI staining method; type: functional, organism-based; settings: C2C12, 72 h
[6] = Drug uptake in mouse fat at 50 mg/kg, po in 20% HP-beta-CD measured at 8 hrs post dose; type: ADME, organism-based, Adipose tissue; set-up: dose 50 mg/kg, route oral; settings: in vivo; how it was run: as §3
Intestine [7] = experiment: Drug uptake in mouse intestine at 50 mg/kg, po in 20% HP-beta-CD measured at 8 hrs post dose; type: ADME, organism-based; set-up: dose 50 mg/kg, route oral; settings: in vivo; how it was run: as §3
Heart [8] = experiment: Drug uptake in mouse heart at 50 mg/kg, po in 20% HP-beta-CD measured at 8 hrs post dose; type: ADME, organism-based; set-up: dose 50 mg/kg, route oral; settings: in vivo; how it was run: as §3
Cytochrome P450 3A4 = Cytochrome P450 3A4 (Homo sapiens, UniProt P08684); experiment: Inhibition of CYP3A4 in human liver microsomes at 1 uM; type: ADME
[9] = Half life in mouse at 50 mg/kg, po in 20% Kolliphor; type: ADME, organism-based; set-up: dose 50 mg/kg, route oral; settings: in vivo; how it was run: as §2
Trypanosoma cruzi [10] = experiment: Antitrypanosomal activity against Trypanosoma cruzi Y luc infected in mouse assessed as inhibition of parasitemia at 25 mg/kg, po bid in 20% HP-beta-CD administered for 4 consecutive days starting on day 3 of infection measured on day 7 post infection relative to vehicle-treated control; type: functional, organism-based; set-up: dose 25 mg/kg
How it was run: (§4)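 Female Swiss Webster mice, 8 weeks old, infected ip with 10^5 T. cruzi Y luc trypomastigotes. Only mice with detectable luminescence on day 3 were treated. Compound given by oral gavage bid for four days, as a suspension in 20% HPβCD or a solution in 20% Kolliphor, five mice per group. Vehicle group and benznidazole 50 mg/kg served as controls. On day 7, mice were injected ip with 150 mg/kg d-luciferin and imaged after 5 min under isoflurane. Percent inhibition calculated against untreated mice; two-tailed paired t test.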

C2C12 = experiment: Cytotoxicity against mouse C2C12 cells up to 10 uM; type: cell-based
How it was run: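 Mouse C2C12 myoblasts infected with T. cruzi CA-I/72, then exposed at 24 h postinfection to compound at 10 μM down to 5 pM in 5-fold steps for 72 h at 37 °C. Cells fixed in paraformaldehyde, stained with DAPI and scored by automated imaging. Triplicate wells; uninfected and infected untreated wells as controls.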

Trypanosoma cruzi [11] = experiment: Antitrypanosomal activity against Trypanosoma cruzi Y luc infected in mouse assessed as inhibition of parasitemia at 50 mg/kg, po bid in 20% HP-beta-CD administered for 4 consecutive days starting on day 3 of infection measured on day 7 post infection relative to vehicle-treated control; type: functional, organism-based; set-up: dose 50 mg/kg; how it was run: as §4
[12] = Cmax in mouse at 50 mg/kg, po in 20% Kolliphor; type: ADME, organism-based; set-up: dose 50 mg/kg, route oral; settings: in vivo; how it was run: as §2
Mus musculus [13] = experiment: Toxicity in mouse assessed as mobility issues at 12.5 to 50 mg/kg, po bid in 20% HP-beta-CD; type: organism-based; set-up: dose 12.5-50 mg/kg, route oral; settings: in vivo; how it was run: as §1
[14] = Clearance in mouse at 50 mg/kg, po in 20% Kolliphor; type: ADME, organism-based; set-up: dose 50 mg/kg, route oral; settings: in vivo; how it was run: as §2
Heart [15] = experiment: Drug uptake in mouse heart at 50 mg/kg, po in 20% Kolliphor measured at 8 hrs post dose; type: ADME, organism-based; set-up: dose 50 mg/kg, route oral; settings: in vivo; how it was run: as §3
Mus musculus [16] = experiment: Toxicity in mouse assessed as change in appearance at 12.5 to 50 mg/kg, po bid in 20% Kolliphor; type: organism-based; set-up: dose 12.5-50 mg/kg, route oral; settings: in vivo; how it was run: as §1
Cytochrome P450 2C9 = Cytochrome P450 2C9 (Homo sapiens, UniProt P11712); experiment: Inhibition of CYP2C9 in human liver microsomes at 1 uM; type: ADME
[17] = Tmax in mouse at 50 mg/kg, po in 20% Kolliphor; type: ADME, organism-based; set-up: dose 50 mg/kg, route oral; settings: in vivo; how it was run: as §2
Trypanosoma cruzi [18] = experiment: Antitrypanosomal activity against Trypanosoma cruzi Y luc infected in mouse assessed as inhibition of parasitemia at 50 mg/kg, po bid in 20% Kolliphor administered for 4 consecutive days starting on day 3 of infection measured on day 7 post infection relative to vehicle-treated control; type: functional; how it was run: as §4
Liver [19] = experiment: Drug uptake in mouse liver at 50 mg/kg, po in 20% HP-beta-CD measured at 8 hrs post dose; type: ADME, organism-based; set-up: dose 50 mg/kg, route oral; settings: in vivo; how it was run: as §3
Mus musculus [20] = experiment: Toxicity in mouse assessed as weight loss at 12.5 to 50 mg/kg, po bid in 20% HP-beta-CD; type: organism-based; set-up: dose 12.5-50 mg/kg, route oral; settings: in vivo; how it was run: as §1
[21] = molecular target: Sterol 14-alpha demethylase (Trypanosoma cruzi (strain CL Brener), UniProt Q7Z1V1); experiment: Binding affinity to Trypanosoma cruzi CYP51 by UV-vis titration method; settings: read-out: Kd(app)
Liver [22] = experiment: Half life in mouse liver microsomes; type: ADME
[23] = Drug uptake in mouse fat at 50 mg/kg, po in 20% Kolliphor measured at 8 hrs post dose; type: ADME, organism-based, Adipose tissue; set-up: dose 50 mg/kg, route oral; settings: in vivo; how it was run: as §3
[24] = Cmax in mouse at 50 mg/kg, po in 20% HP-beta-CD; type: ADME, organism-based; set-up: dose 50 mg/kg, route oral; settings: in vivo; how it was run: as §2
[25] = Drug uptake in mouse skeletal muscle at 50 mg/kg, po in 20% HP-beta-CD measured at 8 hrs post dose; type: ADME, organism-based, Muscle tissue; set-up: dose 50 mg/kg, route oral; settings: in vivo; how it was run: as §3
Liver microsome [26] = experiment: Half life in rat liver microsomes; type: ADME
[27] = AUClast in mouse at 50 mg/kg, po in 20% Kolliphor; type: ADME, organism-based; set-up: time 0 - last, dose 50 mg/kg, route oral; settings: plasma; how it was run: as §2
Lung [28] = experiment: Drug uptake in mouse lung at 50 mg/kg, po in 20% HP-beta-CD measured at 8 hrs post dose; type: ADME, organism-based; set-up: dose 50 mg/kg, route oral; settings: in vivo; how it was run: as §3
Lung [29] = experiment: Drug uptake in mouse lung at 50 mg/kg, po in 20% Kolliphor measured at 8 hrs post dose; type: ADME, organism-based; set-up: dose 50 mg/kg, route oral; settings: in vivo; how it was run: as §3
Trypanosoma cruzi [30] = experiment: Antitrypanosomal activity against Trypanosoma cruzi Y luc infected in mouse assessed as inhibition of parasitemia at 25 mg/kg, po bid in 20% Kolliphor administered for 4 consecutive days starting on day 3 of infection measured on day 7 post infection relative to vehicle-treated control; type: functional; how it was run: as §4
[31] = Half life in mouse at 50 mg/kg, po in 20% HP-beta-CD; type: ADME, organism-based; set-up: dose 50 mg/kg, route oral; settings: in vivo; how it was run: as §2
Cytochrome P450 2D6 = Cytochrome P450 2D6 (Homo sapiens, UniProt P10635); experiment: Inhibition of CYP2D6 in human liver microsomes at 1 uM; type: ADME
Mus musculus [32] = experiment: AUClast in mouse at 50 mg/kg, po in 20% HP-beta-CD; type: ADME, organism-based, Plasma; set-up: time 0 - last, dose 50 mg/kg, route oral; settings: in vivo; how it was run: as §2
Cytochrome P450 1A2 = molecular target: T1, Cytochrome P450 1A2 (Homo sapiens, UniProt P05177); experiment: Inhibition of CYP1A2 in human liver microsomes at 1 uM; type: ADME
T1 sequence (P05177 whole entry): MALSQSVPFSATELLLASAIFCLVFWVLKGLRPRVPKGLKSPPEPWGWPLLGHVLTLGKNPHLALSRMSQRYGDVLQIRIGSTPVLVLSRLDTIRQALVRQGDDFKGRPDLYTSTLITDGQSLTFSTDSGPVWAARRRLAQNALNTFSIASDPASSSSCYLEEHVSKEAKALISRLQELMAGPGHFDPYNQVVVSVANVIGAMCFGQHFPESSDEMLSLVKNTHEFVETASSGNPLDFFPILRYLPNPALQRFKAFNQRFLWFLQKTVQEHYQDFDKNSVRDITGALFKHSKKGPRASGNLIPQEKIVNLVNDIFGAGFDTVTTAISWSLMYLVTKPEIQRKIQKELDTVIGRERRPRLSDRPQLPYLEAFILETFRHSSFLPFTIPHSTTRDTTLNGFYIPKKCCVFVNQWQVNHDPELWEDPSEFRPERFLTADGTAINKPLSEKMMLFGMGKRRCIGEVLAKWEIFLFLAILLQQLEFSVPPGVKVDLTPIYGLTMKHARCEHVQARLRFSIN

Intestine [33] = experiment: Drug uptake in mouse intestine at 50 mg/kg, po in 20% Kolliphor measured at 8 hrs post dose; type: ADME, organism-based; set-up: dose 50 mg/kg, route oral; settings: in vivo; how it was run: as §3
Mus musculus [34] = experiment: Toxicity in mouse assessed as weight loss at 12.5 to 50 mg/kg, po bid in 20% Kolliphor; type: organism-based; set-up: dose 12.5-50 mg/kg, route oral; settings: in vivo; how it was run: as §1
Liver [35] = experiment: Drug uptake in mouse liver at 50 mg/kg, po in 20% Kolliphor measured at 8 hrs post dose; type: ADME, organism-based; set-up: dose 50 mg/kg, route oral; settings: in vivo; how it was run: as §3
Mus musculus [36] = experiment: Toxicity in mouse assessed as mobility issues at 12.5 to 50 mg/kg, po bid in 20% Kolliphor; type: organism-based; set-up: dose 12.5-50 mg/kg, route oral; settings: in vivo; how it was run: as §1

Sterol 14-alpha demethylase, sequence (Q7Z1V1 whole entry): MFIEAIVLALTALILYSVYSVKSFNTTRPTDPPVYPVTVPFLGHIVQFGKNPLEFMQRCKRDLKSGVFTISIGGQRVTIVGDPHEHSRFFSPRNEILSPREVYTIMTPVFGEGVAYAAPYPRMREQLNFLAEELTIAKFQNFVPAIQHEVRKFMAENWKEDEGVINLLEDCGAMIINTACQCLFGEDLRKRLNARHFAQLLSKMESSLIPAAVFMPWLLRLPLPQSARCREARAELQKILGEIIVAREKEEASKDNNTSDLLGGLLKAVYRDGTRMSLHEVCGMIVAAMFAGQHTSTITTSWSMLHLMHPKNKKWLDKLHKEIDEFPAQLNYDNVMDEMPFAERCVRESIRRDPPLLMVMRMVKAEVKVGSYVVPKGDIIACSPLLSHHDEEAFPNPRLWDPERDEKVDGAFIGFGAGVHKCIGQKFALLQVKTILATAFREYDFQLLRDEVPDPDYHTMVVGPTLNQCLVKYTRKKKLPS
Cytochrome P450 3A4, sequence (P08684 whole entry): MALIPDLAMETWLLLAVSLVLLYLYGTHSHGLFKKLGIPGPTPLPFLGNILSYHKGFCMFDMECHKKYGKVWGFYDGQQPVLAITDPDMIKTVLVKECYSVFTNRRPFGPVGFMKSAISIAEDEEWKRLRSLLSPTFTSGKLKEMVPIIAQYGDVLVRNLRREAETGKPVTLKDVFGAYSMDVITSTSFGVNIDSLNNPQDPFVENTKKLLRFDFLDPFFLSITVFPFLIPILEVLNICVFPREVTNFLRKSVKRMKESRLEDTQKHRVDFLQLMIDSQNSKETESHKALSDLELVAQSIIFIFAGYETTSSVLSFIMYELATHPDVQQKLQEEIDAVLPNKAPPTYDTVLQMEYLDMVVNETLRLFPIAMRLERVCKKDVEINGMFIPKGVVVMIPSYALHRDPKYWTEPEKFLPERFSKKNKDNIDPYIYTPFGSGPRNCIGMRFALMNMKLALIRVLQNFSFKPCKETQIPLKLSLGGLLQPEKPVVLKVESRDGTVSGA
Cytochrome P450 2C9, sequence (P11712 whole entry): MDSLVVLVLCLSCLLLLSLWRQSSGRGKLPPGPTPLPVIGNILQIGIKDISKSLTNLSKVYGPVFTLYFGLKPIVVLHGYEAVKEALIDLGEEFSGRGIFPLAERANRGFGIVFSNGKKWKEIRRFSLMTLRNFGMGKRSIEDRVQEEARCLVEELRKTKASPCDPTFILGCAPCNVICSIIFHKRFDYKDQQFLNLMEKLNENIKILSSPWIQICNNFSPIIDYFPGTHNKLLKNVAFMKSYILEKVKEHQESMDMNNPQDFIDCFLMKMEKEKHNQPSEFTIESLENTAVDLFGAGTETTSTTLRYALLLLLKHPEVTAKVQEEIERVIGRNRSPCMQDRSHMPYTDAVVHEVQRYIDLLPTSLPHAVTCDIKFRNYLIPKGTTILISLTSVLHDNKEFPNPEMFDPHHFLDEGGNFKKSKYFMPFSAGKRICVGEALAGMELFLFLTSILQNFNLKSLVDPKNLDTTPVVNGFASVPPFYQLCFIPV
Cytochrome P450 2D6, sequence (P10635 whole entry): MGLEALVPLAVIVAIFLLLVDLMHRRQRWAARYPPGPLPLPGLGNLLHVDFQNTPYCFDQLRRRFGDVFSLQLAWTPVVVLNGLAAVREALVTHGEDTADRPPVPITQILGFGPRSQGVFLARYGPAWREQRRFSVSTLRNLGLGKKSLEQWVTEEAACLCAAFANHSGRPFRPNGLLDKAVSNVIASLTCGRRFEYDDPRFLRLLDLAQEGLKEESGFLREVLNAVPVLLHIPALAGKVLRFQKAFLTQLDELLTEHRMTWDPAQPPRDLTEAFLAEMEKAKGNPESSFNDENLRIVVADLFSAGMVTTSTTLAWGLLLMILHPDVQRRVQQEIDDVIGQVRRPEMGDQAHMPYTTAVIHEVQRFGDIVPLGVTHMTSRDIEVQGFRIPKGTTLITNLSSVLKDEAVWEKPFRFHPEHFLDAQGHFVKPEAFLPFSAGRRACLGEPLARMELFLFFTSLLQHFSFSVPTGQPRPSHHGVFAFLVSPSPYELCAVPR

t1/2 (Liver microsome [2]): 0.417 h
Tmax [3]: 2 h
Drug uptake [4]: Active
EC50 (Trypanosoma cruzi [5]): 21 nM
Drug uptake [6]: Active
Drug uptake (Intestine [7]): Active
Drug uptake (Heart [8]): Active
inhibition (INH) (Cytochrome P450 3A4): 27%
half-life [9]: 3.76 h
Cmax [12]: 13.6 µM
CL/F [14]: 14.1 mL/min/kg
Drug uptake (Heart [15]): Active
inhibition (INH) (Cytochrome P450 2C9): 90%
Tmax [17]: 2.33 h
Drug uptake (Liver [19]): Active
Kd [21]: 12 nM
t1/2 (Liver [22]): 0.817 h
Drug uptake [23]: Active
Cmax [24]: 1.02 µM
Drug uptake [25]: Active
t1/2 (Liver microsome [26]): 0.3 h
AUC(0-t) [27]: 106 µM·h
Drug uptake (Lung [28]): Active
Drug uptake (Lung [29]): Active
half-life [31]: 4.87 h
inhibition (INH) (Cytochrome P450 2D6): 21%
AUClast (Mus musculus [32]): 4.55 µM·h
inhibition (INH) (Cytochrome P450 1A2): -5%
Drug uptake (Intestine [33]): Active
Drug uptake (Liver [35]): Active
SMILES: O=C(N[C@H](Cc1c[nH]c2ccccc12)C(=O)Nc1ccncc1)c1ccc(-c2cc(C(F)(F)F)ccc2F)cc1F
Activity (Mus musculus [1]): Non-toxic
inhibition (Trypanosoma cruzi [10]): Active
Activity (C2C12): Non-toxic
inhibition (Trypanosoma cruzi [11]): Active
Activity (Mus musculus [13]): Non-toxic
Activity (Mus musculus [16]): Non-toxic
inhibition in vivo at 50 mg/kg (Trypanosoma cruzi [18]): 91.3%
Activity (Mus musculus [20]): Non-toxic
inhibition in vivo at 25 mg/kg (Trypanosoma cruzi [30]): 63.3%
Activity (Mus musculus [34]): Non-toxic
Activity (Mus musculus [36]): Non-toxic

From ChEMBL document CHEMBL3352430, “4-Aminopyridyl-based CYP51 inhibitors as anti-Trypanosoma cruzi drug leads with improved pharmacokinetic profile and in vivo potency” (J Med Chem, 2014)
